PABP1 MLLE inh: inhibitors of PABP1 MLLE–PAM2 peptide binding, primary screen, biochemical, fluorescence polarization, FITC-PAM2, GST-MLLE; inhibition, % at 20 µM; actives 0.36% (n = 360,000); Polyadenylate-binding protein 1 (Homo sapiens), P11940; AID 588489, 2011; in the data active = inhibition above about 35%, passing the limit was not always enough;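 note: plate controls were DMSO wells with GST-MLLE for no effect and wells lacking GST-MLLE protein for full effect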
HCV core dimer: inhibitors of HCV core protein dimerization, primary screen, biochemical, TR-FRET, high-throughput; TR-FRET GST/Flag-core106 dimerization, 1536-well; inhibition, % at 5 µM; actives 0.33% (n = 300,000); AID 1899, 2009;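 active = inhibition above the mean of all tested compounds plus 3 SD, set per screening campaign, cut at about 45% in these data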
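Assay system: tagged HCV core106 pair (GST and Flag); medium: KF-containing HEPES buffer, pH 7.45, DTT, CHAPS, BSA; also added: Eu donor and XL665 acceptor anti-tag antibodies; dosing: 5 µM single dose; timing: compound-protein-antibody incubation 4 h at 22.5 °C; signal: TR-FRET 671 and 617 nm emission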
eIF4E 4G PPI: eIF4E–eIF4G protein interaction inhibitors, primary screen, biochemical, uHTS, TR-FRET, eIF4GI fragment; Eukaryotic translation initiation factor 4E (Mus musculus) + Eukaryotic translation …; TR-FRET eIF4E-eIF4GI(517-606) binding, 2 h; inhibition, % at 21.7 µM; actives 0.37% (n = 220,000);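 active = inhibition above about 30%, limit read from the data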;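 note: 0% = full FRET control wells and 100% = background wells lacking eIF4GI fragment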
eIF4H inh: human eIF4H binding inhibitors, primary screen, translation initiation inhibitor project, biochemical, uHTS, fluorescence polarization; actives 0.94% (n = 290,000); inhibition, % at 35 µM; Eukaryotic translation initiation factor 4H (Homo sapiens), Q15056; eIF4H fluorescence polarization binding assay;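 note: calls also rest on retests at 20 µM and on dose response follow-up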
PABP polyA inh: PABP poly(A) RNA binding inhibitors, primary screen, biochemical, fluorescence polarization, uHTS; Polyadenylate-binding protein 1 (Homo sapiens), P11940; calls only at 35 µM; actives 1% (n = 290,000); AID 2014, 2009;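 note: calls also rest on retests at 20 µM and on dose response follow-up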
UBC9 SUMO inh: inhibitors of in vitro SUMOylation cascade, primary screen, biochemical, HTRF, uHTS. HTRF SUMOylation assay, SAE1/SAE2 + UBC9. inhibition, % at 35 µM. actives 0.36% (n = 290,000). AID 2006, 2009; in the data active = inhibition above about 50%, passing the limit was not always enough; inconclusive = no clear call, values can overlap the other calls
Numbers without * were called inactive; i = inactive; ? = inconclusive; . = no result given; + = active, no number. Compounds with a hit are over-represented: about 1.8% of the library has one in this group of screens. Unless noted, the rule behind the calls is not given here.

SMILES | PABP1 MLLE inh | HCV core dimer | eIF4E 4G PPI | eIF4H inh | PABP polyA inh | UBC9 SUMO inh
Cc1ccc(NC(=O)CN(C)CC(=O)Nc2ccccc2C#N)cc1 | 15 | -2 | -5 | + | i | 14
CC1=NN(c2ccc(S(=O)(=O)O)cc2Cl)C(=O)C1 | 24 | 1 | -1 | -8 | i | 83*
O=C(NC(=S)Nc1ccc(Br)c(Cl)c1)C1CC1 | 20 | . | . | 4 | i | -7
O=C(O)c1cc(-c2ccc(/C=c3\sc4nc5ccc(Br)cc5n4c3=O)o2)ccc1Cl | . | -46 | . | 55* | + | 24
NNC(=O)CNS(=O)(=O)c1ccc([N+](=O)[O-])cc1 | 18 | -2 | -2 | 2 | i | 9
CC(=O)c1ccc(NC(=O)c2ccc(-n3cnnn3)cc2)cc1 | -8 | . | . | . | . | .
CCCCN1C2=C(C(=O)CCC2)C(c2ccc(Cl)c(Cl)c2)C2=C1c1ccccc1C2=O (stereo not drawn) | 38 | 16 | 2 | 90* | + | 1
O=C1C2C(C(=O)N1/N=C/c1cccc([N+](=O)[O-])c1)C1C=CC2C12CC2 (stereo not drawn) | 2 | -5 | -4 | -9 | i | 18
O=C1C=C(c2ccc3ccccc3c2)C[C@@H](c2ccc(F)cc2)C1 | -1 | . | . | . | . | .
O=C(Cc1ccc2c(c1)CCCC2)Nc1ccccc1Br | 38* | 8 | -1 | -8 | i | 19
Cc1c(N=Nc2c(-c3ccc([N+](=O)[O-])cc3)[nH]n(C(N)=S)c2=O)cccc1[N+](=O)[O-] | 41* | . | 33* | ? | + | 69*
Cc1ccccc1NC(=S)NC(=O)COc1ccccc1C | 26 | 8 | . | -5 | i | 2
Cc1[nH]c(-c2ccc(F)cc2)cc1C(=O)N1CCN(c2cccc(Cl)c2)CC1 | 2 | . | . | -4 | i | -19
Cc1ccc(S(=O)(=O)NCC(=O)NC2CC2)cc1 | -5 | 12 | . | 2 | i | 0
CCOC(=O)CSc1ccc(S(=O)(=O)N2CCCC2)cc1[N+](=O)[O-] | 11 | 4 | 1 | + | + | 8
Cc1ccc(CCNC(=O)c2sc3nc4n(c(=O)c3c2C)CCC4)cc1 | -4 | 7 | . | -8 | i | 10
Cc1ccc(NC2=C(Cl)C(=O)OC2OC(C)C)cc1 (stereo not drawn) | 5 | 5 | -4 | -2 | ? | -7
NNC(=O)Cn1c(-c2nonc2N)nc2ccccc21 | 3 | -3 | -2 | 2 | i | 15
COc1ccc(NC(=O)CSc2ccc(NC(C)=O)cc2)cc1S(=O)(=O)N1CCOCC1 | -18 | . | . | . | . | .
O=C(Nc1ccccc1)Nc1ccno1 | -5 | 1 | 2 | -10 | i | 57*
CC(CC(=O)NCCc1ccc(Cl)cc1)S(=O)(=O)c1ccc2c(c1)NC(=O)CO2 (stereo not drawn) | 0 | 5 | . | -5 | i | 8
Cc1ccc(-n2c(SCC(=O)NCc3ccco3)nc3sc4c(c3c2=O)CC(C)(C)SC4)cc1 | -15 | 68* | -21 | 14 | i | 18
O=C(NN=Cc1ccc(O)c(O)c1)c1ccccc1 | -2 | . | . | . | . | .
COc1cccc(CN2C(=O)c3cccc(N)c3C2=O)c1 | 12 | 2 | 13 | 88* | + | 27
Nc1nnc(SC2CC(=O)N(c3ccccc3)C2=O)s1 (stereo not drawn) | 42* | 0 | . | 2 | i | 3
SMILES | PABP1 MLLE inh | HCV core dimer | eIF4E 4G PPI | eIF4H inh | PABP polyA inh | UBC9 SUMO inh
Cc1ccccc1N=Cc1cc2c(cc1[N+](=O)[O-])OCO2 | 15 | -1 | 8 | 96 | + | 66
COC/C=C/C1=CC2=CC(=O)C(C)(OC(=O)c3cnc4ccccc4n3)C(=O)C2=CN1c1ccc(OC)cc1 (stereo not drawn) | 5 | 34 | . | . | . | .
COc1ccc(OC)c(S(=O)(=O)N2CCN(C(=O)c3cc(C4CC4)nn3-c3ccccc3)CC2)c1 | 68* | . | . | . | . | .
COc1ccc(C2CC(=O)Oc3c(C(CCN4CCCCC4)c4ccc(N(C)C)cc4)c(OC)cc(OC)c32)cc1 (stereo not drawn) | -1 | 0 | -2 | 6 | i | -2
C#Cc1ccc([C@H]2C=C(C(=O)OCC=C)O[C@@H](OCC)[C@@H]2CCCO)cc1 | -9 | -6 | 6 | 7 | i | -2
COc1cccc(C(c2c(N)[nH]c(=S)[nH]c2=O)c2c(N)[nH]c(=S)[nH]c2=O)c1 | 31 | 1 | 5 | 2 | i | 0
O=C(O[C@@H]1Cc2c(O)cc(O)cc2O[C@@H]1c1cc(O)c(O)c(O)c1)c1cc(O)c(O)c(O)c1 | . | . | 9 | 80* | + | 41
COC(=O)[C@@]1(Cc2ccc(F)cc2)[C@@H]2[C@@H](CC(=O)[C@H]2CC(=O)C(=O)N(C)C)CN1C(=O)c1ccccc1 | -6 | -23 | 2 | 71* | + | 10
CCOc1ccc(/C=N/Nc2nc(C)cs2)c(O)c1 | -16 | . | . | 0 | i | -8
O=C(OCc1ccco1)c1ccc(S(=O)(=O)N2CCCCC2)cc1 | 12 | 80* | 7 | 45 | i | -2
COC(=O)C1=C(C)N(Cc2ccccc2)C(=NCC2CC2)N[C@H]1c1ccccc1 | -78 | . | . | . | . | .
COc1cc(NC(=O)Cc2ccccc2)ccc1NC(=O)c1ccccc1 | 6 | 2 | . | -12 | i | 11
CCOC(=O)CC(=O)CSc1nc(N)c(C#N)c(-c2ccc(F)cc2)c1C#N | -3 | 4 | -3 | 62* | + | -14
CC(=O)c1c(C)oc2ccc(NS(=O)(=O)c3cccs3)cc12 | -7 | 0 | -3 | -2 | i | 13
NC1=Nc2cccc3cccc1c23 | -29 | -7 | 0 | 92 | + | 28
CCC(C)NC(=O)[C@H]1N2C(=O)c3c(ccc(OC)c3OC)C2SC1(C)C (stereo partly drawn) | 43* | 6 | . | 6 | i | -9
Oc1ccc(NCc2cccc(OCc3ccc(F)cc3)c2)cc1 | -9 | -2 | 0 | 33 | i | 74*
O=C(CSc1nnc(Cc2cccs2)n1C1CC1)NC1CCS(=O)(=O)C1 (stereo not drawn) | 20 | . | . | . | . | .

Screening data as filed in PubChem.
